# According to the RNAGym collection of RNA variant scans (doi:10.1126/science.aae0568):
# Variants at the floor of the assay were thinned out.
# B1: tRNA (parent)
# chain: GUUCCGUUGGCGUAAUGGUAACGCGUCUCCCUCCUAAGGAGAAGACUGCGGGUUCGAGUCCCGUACGGAACG
# Variants of: B1
# Assay: yeast fitness relative to wild type (ratio to wild type); higher = fitter; tRNA-Arg(CCU), competitive growth, 37 C, YPD
# Outline: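 Variants of the tRNA-Arg(CCU) gene were chemically synthesised with a 3% per-site mutation rate across 69 sites and placed at the native genomic locus in Saccharomyces cerevisiae. Six parallel replicates of the pooled strains were competed in YPD at 37°C for 24 hours, and gene amplicons from the start and end populations were read by 100-nucleotide paired-end sequencing. Darwinian fitness relative to wild type was derived from changes in genotype frequencies. Genotypes required ≥ 100 starting reads, and estimates < 0.5 were set to 0.5.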
row,Variant,yeast fitness
1,GUUCCGUUGGCGUAAUGGUAACGCGUCUCCCUCCUAAGGAGAAGACUGCGGGUUCGAGUCUCGUGCGAAACG [C61U A65G G68A],0.705
2,GUUCCGUUGGCGUAAUGGUAACGCGUCUCCCUCCUAAGGAGAAGACUGCGGGUUCGAGUCCUGUACGCGACG [C62U G68C A69G],0.567
3,GUUCCGUUGGCGUAAUGGUAACGCGUCUCCCUCCUAAGGAGAAGACUGCGGGUUCGAGUCCCCUUCGGAUCG [G63C A65U A70U],0.558
4,GUUCCGUUGGCGUAAUGGUAACGCGUCUCCCUCCUAAGGAGAAGACUGCGGGUUCGAGUCCUGUAUAGAACG [C62U C66U G67A],0.52
5,GUUCCGUUGGCGUAAUGGUAACGCGUCUCCCUCCUAAGGAGAAGACUGCGGGUUCGAGUCCCGAACGUAACG [U64A G68U],0.728
6,GUUCCGUUGGCGUAAUGGUAACGCGUCUCCCUCCUAAGGAGAAGACUGCGGGUUCGAGUCCCGAACGCAACG [U64A G68C],0.709
7,GUUCCGUUGGCGUAAUGGUAACGCGUCUCCCUCCUAAGGAGAAGACUGCGGGUUCGAGUCGGGUACGGACCG [C61G C62G A70C],0.512
8,GUUCCGUUGGCGUAAUGGUAACGCGUCUCCCUCCUAAGGAGAAGACUGCGGGUUCGAGUCCAGUACGGGGCG [C62A A69G A70G],0.614
9,GUUCCGUUGGCGUAAUGGUAACGCGUCUCCCUCCUAAGGAGAAGACUGCGGGUUCGAGUCGCGUAUGGAACG [C61G C66U],0.635
10,GUUCCGUUGGCGUAAUGGUAACGCGUCUCCCUCCUAAGGAGAAGACUGCGGGUUCGAGUCGAGUACGGAACG [C61G C62A],0.503
11,GUUCCGUUGGCGUAAUGGUAACGCGUCUCCCUCCUAAGGAGAAGACUGCGGGUUCGAGUCGGGUACGGAACG [C61G C62G],0.741
12,GUUCCGUUGGCGUAAUGGUAACGCGUCUCCCUCCUAAGGAGAAGACUGCGGGUUCGAGUCUCGUACGGAUCG [C61U A70U],1.04
13,GUUCCGUUGGCGUAAUGGUAACGCGUCUCCCUCCUAAGGAGAAGACUGCGGGUUCGAGUCCAGUACGGAGCG [C62A A70G],0.674
14,GUUCCGUUGGCGUAAUGGUAACGCGUCUCCCUCCUAAGGAGAAGACUGCGGGUUCGAGUCCCAAACGGAACG [G63A U64A],0.864
15,GUUCCGUUGGCGUAAUGGUAACGCGUCUCCCUCCUAAGGAGAAGACUGCGGGUUCGAGUCCCAUAGGGAACG [G63A C66G],0.678
16,GUUCCGUUGGCGUAAUGGUAACGCGUCUCCCUCCUAAGGAGAAGACUGCGGGUUCGAGUCCUGAACGGAACG [C62U U64A],0.735
17,GUUCCGUUGGCGUAAUGGUAACGCGUCUCCCUCCUAAGGAGAAGACUGCGGGUUCGAGUCCGGUUCGGUACG [C62G A65U A69U],0.535
18,GUUCCGUUGGCGUAAUGGUAACGCGUCUCCCUCCUAAGGAGAAGACUGCGGGUUCGAGUCGCCUACGGAACG [C61G G63C],0.532
19,GUUCCGUUGGCGUAAUGGUAACGCGUCUCCCUCCUAAGGAGAAGACUGCGGGUUCGAGUCUCGCACGGAACG [C61U U64C],0.902

row,Variant,yeast fitness
1,GUUCCGUUGGCGUAAUGGUAACGCGUCUCCCUCCUAAGGAGAAGACUGCGGGUUCGAGUCUCGAACGGAACG [C61U U64A],0.606
2,GUUCCGUUGGCGUAAUGGUAACGCGUCUCCCUCCUAAGGAGAAGACUGCGGGUUCGAGUCCCAUACGGUACG [G63A A69U],0.856
3,GUUCCGUUGGCGUAAUGGUAACGCGUCUCCCUCCUAAGGAGAAGACUGCGGGUUCGAGUCCUGUUCGGAACG [C62U A65U],0.93
4,GUUCCGUUGGCGUAAUGGUAACGCGUCUCCCUCCUAAGGAGAAGACUGCGGGUUCGAGUCCAGUCCGGAACG [C62A A65C],0.766
5,GUUCCGUUGGCGUAAUGGUAACGCGUCUCCCUCCUAAGGAGAAGACUGCGGGUUCGAGUCUCGUACGGGCCG [C61U A69G A70C],0.923
6,GUUCCGUUGGCGUAAUGGUAACGCGUCUCCCUCCUAAGGAGAAGACUGCGGGUUCGAGUCCCAUACAGGACG [G63A G67A A69G],≤ 0.5
7,GUUCCGUUGGCGUAAUGGUAACGCGUCUCCCUCCUAAGGAGAAGACUGCGGGUUCGAGUCCCCUACCGACCG [G63C G67C A70C],0.778
8,GUUCCGUUGGCGUAAUGGUAACGCGUCUCCCUCCUAAGGAGAAGACUGCGGGUUCGAGUCCCAUACCGAACG [G63A G67C],0.707
9,GUUCCGUUGGCGUAAUGGUAACGCGUCUCCCUCCUAAGGAGAAGACUGCGGGUUCGAGUCCAGUUCGGAUCG [C62A A65U A70U],0.531
10,GUUCCGUUGGCGUAAUGGUAACGCGUCUCCCUCCUAAGGAGAAGACUGCGGGUUCGAGUCCCGAUCGGAUCG [U64A A65U A70U],0.601
11,GUUCCGUUGGCGUAAUGGUAACGCGUCUCCCUCCUAAGGAGAAGACUGCGGGUUCGAGUCUCGUACGAAGCG [C61U G68A A70G],0.648
12,GUUCCGUUGGCGUAAUGGUAACGCGUCUCCCUCCUAAGGAGAAGACUGCGGGUUCGAGUCCUGUACGAAACG [C62U G68A],0.838
13,GUUCCGUUGGCGUAAUGGUAACGCGUCUCCCUCCUAAGGAGAAGACUGCGGGUUCGAGUCCGCUACGGAACG [C62G G63C],0.588
14,GUUCCGUUGGCGUAAUGGUAACGCGUCUCCCUCCUAAGGAGAAGACUGCGGGUUCGAGUCCCGCACGGUACG [U64C A69U],1.07
15,GUUCCGUUGGCGUAAUGGUAACGCGUCUCCCUCCUAAGGAGAAGACUGCGGGUUCGAGUCCCGCACGGCACG [U64C A69C],0.983
16,GUUCCGUUGGCGUAAUGGUAACGCGUCUCCCUCCUAAGGAGAAGACUGCGGGUUCGAGUCCUGUACGGUACG [C62U A69U],0.955
17,GUUCCGUUGGCGUAAUGGUAACGCGUCUCCCUCCUAAGGAGAAGACUGCGGGUUCGAGUCCCUAACGGAACG [G63U U64A],0.676
18,GUUCCGUUGGCGUAAUGGUAACGCGUCUCCCUCCUAAGGAGAAGACUGCGGGUUCGAGUCCCGCACGGAGCG [U64C A70G],0.844
